The values that follow come from ChEMBL document CHEMBL2146359, “HCV NS5A replication complex inhibitors. Part 2: investigation of stilbene prolinamides” (Bioorg Med Chem Lett, 2012).

In brackets after ≈: the same amount, converted by molar mass. Where only a bound is given, the exact number is not on record here.

The nature of series [1]: Cytotoxicity against human HuH7 cells after 72 hrs by Alamar Blue assay. Particulars: Huh-7 cells. The format is cell-based.
Series [2] concerns Bovine viral diarrhea virus 1. Briefly: Antiviral activity against BVDV1. The format is functional, organism-based. Particulars: Bovine viral diarrhea virus isolates and strains.
The nature of series [3]: AUC in rat at 1.8 mg/kg, po. Details: dose 1.8 mg/kg, route oral. The format is ADME, organism-based. The conditions noted are these: plasma.
Series [4] can be described thus: Half life in rat at 1.8 mg/kg, po and iv. Also on record: dose 1.8 mg/kg, route oral. The format is ADME, organism-based. Particulars: in vivo.
The subject of series [5] is Rattus norvegicus. Briefly: Volume of distribution at steady state in rat at 1.8 mg/kg, po and iv. Particulars: in vivo. The class given is ADME, organism-based. Also on record: dose 1.8 mg/kg, route oral.
Series [6] in a line: Solubility of the compound. The class given is physicochemical.
Series [7] can be described thus: Metabolic stability in rat liver microsomes assessed as compound remaining after 10 mins. Particulars: read-out: Stability. The format is ADME, Microsome. For orientation: Liver microsomes are a subcellular fraction often used to study metabolism.
The nature of series [8]: AUC in rat at 1.8 mg/kg, iv. The class given is ADME, organism-based. Details: dose 1.8 mg/kg, route intravenous. Particulars: plasma.
Series [9] is described as follows: Cmax in rat at 1.8 mg/kg, po and iv. The class given is ADME, organism-based. Details: dose 1.8 mg/kg, route oral. The conditions noted are these: in vivo.
In series [10] the test system is Hepatitis C virus. Briefly: Antiviral activity against HCV genotype 1b infected in human Huh7 cells assessed as inhibition of viral replication by FRET assay. The format is functional, organism-based, Hepacivirus hominis. Particulars: Huh-7. The method, boiled down:
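Replicon potency values are the means of at least two experiments.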

Series [11] in a line: Oral bioavailability in rat at 1.8 mg/kg. Particulars: in vivo. The format is ADME, organism-based.
For series [12], the system named is Rattus norvegicus. The series can be described thus: AUC in rat at 2.5 mg/kg, iv. The class given is ADME, organism-based, Plasma. Details: dose 2.5 mg/kg, route intravenous. The conditions noted are these: in vivo.
Series [13] in a line: Half life in rat at 2.5 mg/kg, po and iv. The class given is ADME, organism-based. The conditions noted are these: in vivo. Details: dose 2.5 mg/kg, route oral.
Series [14] in a line: Permeability across human Caco2 cells. The class given is ADME, cell-based. The conditions noted are these: Caco-2, read-out: permeability.
In series [15] the test system is Rattus norvegicus. The series can be described thus: Volume of distribution at steady state in rat at 2.5 mg/kg, po and iv. Particulars: in vivo. The format is ADME, organism-based. Also on record: dose 2.5 mg/kg, route oral.
A short description of series [16]: AUC in rat at 1.6 mg/kg, iv. Also on record: dose 1.6 mg/kg, route intravenous. The conditions noted are these: plasma. The class given is ADME, organism-based.
Series [17] is described as follows: Half life in rat at 1.6 mg/kg, po and iv. The conditions noted are these: in vivo. The format is ADME, organism-based. Also on record: dose 1.6 mg/kg, route oral.
The test system of series [18] is Rattus norvegicus. Briefly: Volume of distribution at steady state in rat at 1.6 mg/kg, po and iv. The class given is ADME, organism-based. Details: dose 1.6 mg/kg, route oral. The conditions noted are these: in vivo.
Series [19] in a line: Half life in rat at 2.8 mg/kg, po and iv. The class given is ADME, organism-based. Details: dose 2.8 mg/kg, route oral. Particulars: in vivo.
Series [20] deals with Rattus norvegicus. Briefly: Volume of distribution at steady state in rat at 2.8 mg/kg, po and iv. The class given is ADME, organism-based. Also on record: dose 2.8 mg/kg, route oral. Particulars: in vivo.
Series [21] in a line: AUC in rat at 2.8 mg/kg, po. The format is ADME, organism-based. Details: dose 2.8 mg/kg, route oral. Particulars: plasma.
A short description of series [22]: AUC in rat at 2.8 mg/kg, iv. The class given is ADME, organism-based. Details: dose 2.8 mg/kg, route intravenous. The conditions noted are these: plasma.
A short description of series [23]: Oral bioavailability in rat at 2.8 mg/kg. The format is ADME, organism-based. Particulars: in vivo.
The nature of series [24]: Cmax in rat at 2.8 mg/kg, po and iv. Details: dose 2.8 mg/kg, route oral. The conditions noted are these: in vivo. The class given is ADME, organism-based.

By CC50 is commonly meant the concentration giving 50% cytotoxicity. A low value points to greater toxicity to the cells. The EC50 is the concentration giving half of the maximal effect. One may read the AUC as concentration integrated over time. A high value points to high exposure. By half-life is commonly meant the time needed for the level to fall by half in the phase considered. Read a low half-life as fast loss. As usually defined, the solubility is how much of the substance goes into solution per volume. Read a low solubility as little dissolved substance. A word on the Cmax: it is the maximum level reached in the sampled fluid or tissue. A word on the bioavailability: it is the share of a dose that reaches the circulation, judged against a reference dose that is usually intravenous. Low readings indicate little systemic uptake, high ones much systemic uptake. Regarding `O=C(Nc1ccc(/C=C/c2ccc(NC(=O)[C@@H]3CCCN3C(=O)OCc3ccccc3)cc2)cc1)[C@@H]1CCCN1C(=O)OCc1ccccc1`, in [1], the 50% cytotoxic concentration (CC50) at 72 h was above 10 µM. The values for the EC50 in series [2] and in series [10] were above 10 µM and 0.00897 µM, respectively. Further, the AUC came to 37 ng·h/mL in series [3] and 1620 ng·h/mL in [8]. Further, the half-life in series [4] was 4.6 h. The Vdss in series [5] was 4.3 L/kg. In addition, the solubility in series [6] is below 1 µg/mL. The remaining at 10 min in [7] came out at 77%. Also, the Cmax in [9] came to 4 ng/mL. This molecule also showed a bioavailability in series [11] of 2%.

Consider `CC(=O)N1CCC[C@H]1C(=O)Nc1ccc(/C=C/c2ccc(NC(=O)[C@@H]3CCCN3C(=O)Cc3ccccc3)cc2)cc1`, for which the CC50 at 72 h in series [1] is above 10 µM. The EC50 in [2] is above 10 µM; in series [10], 0.0015 µM. The AUC in series [12] worked out at 101535 ng·h/mL. Further, the half-life in series [13] is 5.2 h. Further, the Papp in [14] was below 1.5 ×10⁻⁶ cm/s. The remaining at 10 min in [7] came to 82%. The Vdss in series [15] was found to be 1.2 L/kg.

In [16], `O=C(Nc1ccc(/C=C/c2ccc(NC(=O)[C@@H]3C[C@@H](O)CN3C(=O)OCc3ccccc3)cc2)cc1)[C@@H]1C[C@@H](O)CN1C(=O)OCc1ccccc1` displayed an AUC of 2450 ng·h/mL. Also, the half-life in series [17] is 6.4 h. For the same molecule, in series [1], the CC50 at 72 h is above 10 µM. Also, the results for the EC50 in series [2] and in series [10] were above 10 µM and 0.0289 µM, respectively. In series [18], this molecule returned a Vdss of 1 L/kg. The Papp in [14] was 3.5 ×10⁻⁶ cm/s. Further, the remaining at 10 min in series [7] stood at 99%.

For `O=C(Nc1ccc(/C=C/c2ccc(NC(=O)[C@@H]3CCCN3C(=O)Cc3cccnc3)cc2)cc1)[C@@H]1CCCN1C(=O)Cc1cccnc1`, the CC50 at 72 h in series [1] is above 10 µM. The EC50 in series [2] was above 10 µM; in series [10], 0.000784 µM. The area under the curve (AUC) amounted to 322 ng·h/mL in series [3] and 3080 ng·h/mL in [8]. Further, in series [4], the half-life was 9.3 h. Further, in series [5], the Vdss was 2.9 L/kg. This molecule yielded a solubility in [6] of 53 µg/mL (≈ 82.5 µM). For the same molecule, the Papp in series [14] amounted to 1.6 ×10⁻⁶ cm/s. In addition, the remaining at 10 min in [7] is 88%. Also, in series [9], the Cmax came out at 120 ng/mL. Also, the bioavailability in series [11] was 10%.

As for `O=C(Nc1ccc(/C=C/c2ccc(NC(=O)[C@@H]3CCCN3C(=O)c3ccc4occc4c3)cc2)cc1)[C@@H]1CCCN1C(=O)c1ccc2occc2c1`, the CC50 at 72 h in series [1] is above 10 µM. Moreover, the EC50 in series [2] was above 10 µM; in series [10], 0.056 µM.

With `Cc1nc2ccccn2c1C(=O)N1CCC[C@H]1C(=O)Nc1ccc(/C=C/c2ccc(NC(=O)[C@@H]3CCCN3C(=O)c3c(C)nc4ccccn34)cc2)cc1`, in series [1], the CC50 at 72 h is above 10 µM. Moreover, the EC50 in series [2] was above 10 µM; in series [10] it was 0.0868 µM.

Molecule `O=C(Nc1ccc(/C=C/c2ccc(NC(=O)[C@@H]3CCCN3C(=O)c3cccc4ccccc34)cc2)cc1)[C@@H]1CCCN1C(=O)c1cccc2ccccc12` came in with a CC50 at 72 h in [1] above 10 µM. Further, the 50% effective concentration (EC50) is above 10 µM in [2] and 1.63 µM in series [10].

With `O=C(Nc1ccc(/C=C/c2ccc(NC(=O)[C@@H]3CCCN3C(=O)c3ccc4ccccc4c3)cc2)cc1)[C@@H]1CCCN1C(=O)c1ccc2ccccc2c1`, the CC50 at 72 h in series [1] is above 10 µM. Also, the EC50 in series [2] was above 10 µM; in [10] it was 10 µM.

In the case of `CCc1ccccc1C(=O)N1CCC[C@H]1C(=O)Nc1ccc(/C=C/c2ccc(NC(=O)[C@@H]3CCCN3C(=O)c3ccccc3CC)cc2)cc1`, the CC50 at 72 h in [1] was above 10 µM. In addition, the figures for the EC50 in series [2] and in series [10] were above 10 µM and 1.13 µM, respectively.

Molecule `O=C(Nc1ccc(/C=C/c2ccc(NC(=O)[C@@H]3CCCN3C(=O)CC3CC3)cc2)cc1)[C@@H]1CCCN1C(=O)CC1CC1` showed a half-life in series [19] of 4.9 h. The half-maximal cytotoxic concentration (CC50) at 72 h in series [1] is above 10 µM. Moreover, the EC50 in [2] is above 10 µM; in [10], 0.062 µM. The molecule further gave a Vdss in [20] of 0.8 L/kg. The AUC in series [21] was found to be 11900 ng·h/mL; in series [22], 18500 ng·h/mL. The concentration in solution in series [6] (solubility) was 4.4 µg/mL (≈ 7.74 µM). The Papp in [14] is 0.4 ×10⁻⁶ cm/s. The molecule further came in with a bioavailability in [23] of 64%. Also, in series [7], the remaining at 10 min is 84%. In [24], the peak level (Cmax) was 1500 ng/mL.
